Sampled rows, rich in hits. Any-hit rate of the full collection: about 6.4%.
Jurkat tox 60K – cytotoxicity toward Jurkat T cells, primary screen, cytotoxicity control, cell-based, Jurkat E6.1, 60K MLSMR library; Jurkat E6.1 viability, ATP luminescence, 48 h; inhibition, % at 4 µM; hit rate 1.2% among 56,000; AID 463, 2006;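 active means inhibition above the mean inhibition of all tested compounds plus 3 SD, cut at about 28% in these data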
Ecoli WT expand – growth inhibitors of wild-type E. coli, primary screen, strain BW25113, expanded library, OD600; OD600 absorbance; growth inhibition, % at 100 µM; hit rate 0.15% among 98,000;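 active means growth inhibition above about 50% at one test dose, limit read from the data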;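 further: growth measured after 20 h incubation at 37 °C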
Lung fibro prol – antiproliferative effect on LL 47 fibroblasts – human, LL 47 cells, CellTiter-Glo luminescence, primary screen. viability, % at 10 µM. hit rate 1.1% among 85,000. LL 47 human lung fibroblast viability, ATP luminescence; stronger effect = lower value;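 active means viability at or below 50% in the single dose screen; inactive means viability above 50%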;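 further: compound exposure lasted 72 h before the ATP readout; 100% = median luminescence of untreated cell-only wells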
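test system = LL 47 human lung fibroblasts | amount = 1,150 fibroblasts seeded per well | medium = 15% FBS in IMEM | times = overnight cell rest, 72 h compound treatment at 37 °C | measured by = CellTiter-Glo luminescence measuring cellular ATP | read-out = viability percentage against median untreated-cell control | benchmarks = cell-only wells, no compound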
H69AR inhibit – proliferation blockers of H69AR lung cancer cells, primary screen, cell-based, human, 86K library. H69AR lung tumor viability, ATP luminescence, 72 h; stronger effect = lower value. viability, % at 10 µM. hit rate 6% among 85,000. AID 598, 2007;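 active means viability at or below 40%; inactive means viability above 40%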;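 further: multidrug resistant small cell line overexpressing MRP-1 efflux transporter; 100% = mean luminescence of untreated control wells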
Ecoli tolC – growth inhibitors of E. coli tolC mutant, primary screen, strain BW25113 ΔtolC::kan, 384-well | hit rate 2.2% among 65,000 | AID 573, 2007 | growth inhibition, % at 10 µM (by protocol) | OD615;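 active means growth inhibition at or above a cutoff equal to the mean over every tested compound plus 3 SD, cut at about 60% in these data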;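 further: growth measured after 20 h incubation at 37 °C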
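System: E. coli ΔtolC::kan strain BW25113; Buffer or medium: LB broth supplemented with 50 µg/mL kanamycin; Compound: 10 µM final, single dose; Incubation: bacterial growth with compound for 20 h at 37 °C; Signal: A615 absorbance measurement; Evaluation: growth inhibition in percent.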
HUVEC prolif 384 – inhibitors of HUVEC proliferation, primary screen, cell-based, 384-well. AID 648, 2007. CellTiter-Glo luminescence, 72 h; stronger effect = lower value. viability, % at 10 µM (by protocol). hit rate 1.1% among 86,000;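 active means viability at or below 30%; inactive means viability above 30%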;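 further: 100% = median luminescence of DMSO-only cell control wells on each plate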
* marks the source's active call; other numbers are inactive results; . = no result shown.

SMILES	Jurkat tox 60K	Ecoli WT expand	Lung fibro prol	H69AR inhibit	Ecoli tolC	HUVEC prolif 384
Cc1ccc(S(=O)(=O)N2CCOCC2)cc1C(=O)N1C(=O)c2cccc(N)c2C1=O	-4	-2	92	94	-7	91
O=c1[nH]c2cc3c(cc2cc1C(c1nnnn1C1CCCC1)N1CCSCC1)OCCO3 (centres undefined)	-7	-5	81	6.4*	-7	65
Cc1[nH]n(-c2ccc([N+](=O)[O-])cc2)c(=O)c1C=NCCN1CCN(C(=O)c2ccc(F)cc2)CC1	.	0	73	47	.	58
CC1(C)OC(=O)C(=CNc2ccc(F)cc2)C(=O)O1	4	4	113	88	-14	96
O=C(N/N=C/c1ccc(O)c(O)c1)c1ccc(CSc2cccc3cccnc23)cc1	.	-13	74	40*	.	73
COc1ccc(S(=O)(=O)N2N=C(C)Oc3ccccc3C2=O)cc1	.	0	47*	16*	.	58
CCC(C)Oc1nc(C)cc(C)c1S(=O)(=O)c1ccccc1C (centres undefined)	.	4	.	.	.	.
O=c1c2c3nc4ccccc4nc3n(/N=C/c3cccs3)c2ncn1-c1ccccc1	1	.	105	30*	28	84
Cn1cnnc1SCC(=O)Nc1ccccc1Sc1ccccc1	-6	.	96	95	-4	94
Cc1cc(N2C(=O)CCC2=O)n(-c2ccccc2)n1	10	-4	98	102	-8	100
CC(C)c1cc(C(=O)Nc2sc3c(c2C#N)CCC3)no1	69*	-4	84	26*	1	65
Cc1c(Cl)cccc1Nc1nc(N)nc(CSc2ncccn2)n1	0	-7	85	1.4*	15	100
O=C(NCC1COc2ccccc2O1)c1ccc(NC(=O)C2CCCO2)cc1 (centres undefined)	.	1	109	105	3	96
C=CCN(CC=C)S(=O)(=O)c1ccc2nc(NC(=O)C(C)C)sc2c1	72*	5	51	14*	100*	26*
C=CCn1c(=O)c2c3c(sc2n2c(Nc4ccc(C(=O)OCC)cc4)nnc12)CCCC3	.	-10	104	39*	.	86
Cc1nnc2ccc(N3CCC4(CC3)OCCO4)nn12	10	-6	95	94	-6	92
Cc1ccc(-c2onc3ccc(C=O)cc23)cc1	.	14	91	33*	.	57
C=CCn1c(=O)c(C(=O)Nc2ccccc2OC)c(O)c2ccccc21	4	.	92	79	-7	104
COC(=O)CS(=O)(=O)c1nnc([C@H](Cc2ccccc2)NC(=O)OC(C)(C)C)o1	9	-1	0.9*	0.3*	-6	80
CN(C)CCCNS(=O)(=O)c1cc(Cl)ccc1Cl	4	3	101	100	-22	110
Cc1cccc(C)c1NC(=O)CSc1nc(-c2ccco2)cc(C(F)(F)F)n1	.	.	81	30*	.	59
N#Cc1ccccc1NC(=O)CSc1nnc(-c2ccccc2O)n1-c1ccccc1	6	-5	90	33*	20	84
CC1CCCCC1NC(=O)CN1C(=O)NC(Cc2ccccc2)(Cc2ccccc2)C1=O (centres undefined)	.	8	.	.	.	.
Cc1noc(C)c1COC(=O)c1cccc(S(=O)(=O)N2CCCCCC2)c1	40*	-14	94	73	37	94
CCOC(=O)C1(O)CSc2nc3sc(C(=O)O)c(C)c3c(=O)n21 (centres undefined)	5	-7	99	94	-8	96
SMILES	Jurkat tox 60K	Ecoli WT expand	Lung fibro prol	H69AR inhibit	Ecoli tolC	HUVEC prolif 384
COC(=O)c1[nH]c2cc(OC)ccc2c1NC(=O)CN1CCN(c2cccc(C)c2)C(C)C1 (centres undefined)	.	-4	98	15*	16	53
Cc1ccc(C)c(NC(=S)c2ccccn2)c1	.	6	80	2.7*	.	87
Brc1ccc2nc3c(n2c1)CCCC3	1	26	97	93	19	112
Cc1c(C(=O)N2CCOCC2)[nH]c2c1C(=O)CC(c1ccccc1Cl)C2 (centres undefined)	82*	4	62	22*	25	56
CCCOc1ccccc1-n1sc2c(c1=S)-c1cc(OC)cc3c1N(C(=O)C3=O)C2(C)C	.	-13	74	1.5*	.	47
Cc1ccc(Cn2c(=O)c3c(nc4n3CCCN4Cc3ccccc3)n(C)c2=O)cc1	0	0	95	61	-10	89
Cc1cc2cc(C(c3nnnn3C3CCCC3)N(Cc3cccnc3)Cc3ccco3)c(=O)[nH]c2cc1C (centres undefined)	.	-16	91	81	.	85
O=c1[nH]c2ccc(S(=O)(=O)N3CCN(c4ccccc4F)CC3)cc2s1	.	-5	92	92	100*	86
CCN1CCN(c2ncc3c(n2)CC(c2ccc(OC)c(OC)c2)CC3=O)CC1 (centres undefined)	25	-2	74	19*	-13	81
CCS(=O)(=O)N1CCN(C(C)CCc2ccccc2)CC1 (centres undefined)	2	4	104	84	-7	104
O=C(NCC12CC3CC(CC(C3)C1)C2)c1nc2ncccn2n1	0	3	96	102	-12	81
CCOC(=O)C1CCC2(CC1)C(C#N)=C(N)Oc1n[nH]c(C)c12 (centres undefined)	.	.	98	98	.	105
COc1ccccc1NS(=O)(=O)c1ccc(C)c(C(N)=O)c1	8	5	95	86	-7	109
Cc1cc(/N=C/C=C2\N(C)c3ccccc3C2(C)C)n(CCC#N)n1	-1	-2	92	20*	14	84
CCOc1cc(C2C(C#N)=C(N)OC3CCCC(=O)C32)ccc1OCCN1CCOCC1 (centres undefined)	-3	1	106	87	-20	90
COc1cc(C)c(Cl)cc1S(=O)(=O)n1ccnc1C	.	2	106	98	.	103
O=C(CN1CCN(c2ccc(Cl)cc2)CC1)Nc1ccc(F)cc1	-2	-8	90	.	16	112
COc1ccccc1N1CCN(C(=O)CSc2nc(-c3ccco3)cc(C(F)(F)F)n2)CC1	-1	-3	107	97	28	77
O=C1c2ccccc2C(=O)c2c1ccc1c(=O)n(C3CCCCC3)[nH]c21	.	.	.	36*	.	3.2*
COC(=O)c1ccc(CSc2nc3ccc(C)cc3[nH]2)o1	.	10	.	.	.	.
Cc1cc2cc(CN(Cc3ccco3)C(=O)C3CCCCC3)c(=O)[nH]c2cc1C	-3	-9	78	16*	-6	88
Cc1cccc(S(=O)(=O)Nc2nc3ccccc3nc2NCc2ccco2)c1	-4	-3	107	90	75*	108
COc1ccc(CCN2C(=O)c3[nH]nc(-c4ccccc4O)c3C2c2cccc(Cl)c2)cc1 (centres undefined)	.	-6	54	23*	.	15*

Assay outcomes: PubChem BioAssay, several laboratories
